We go through three compounds from ChEMBL document CHEMBL1250448, “Inhibitor hijacking of Akt activation” (Nat Chem Biol, 2009).

SMILES strings stand for the structures. Active and inactive are the calls of the source. The calls are words filed in the database; no cut-off is given here.

For assay [1], the target named is Cyclin-dependent kinase 2/cyclin A (Homo sapiens) (UniProt P24941+P20248+P78396). The experiment in a line: Inhibition of CDK2/cyclin A at 1 uM in presence of 10 uM ATP by Select Screen kinase assay relative to untreated control. In kind it is protein-complex assay. A digest of the protocol:
(§1)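 Single-point screen at 1 μM against a panel of 220 purified kinases, run by Invitrogen staff as a SelectScreen profiling service. Read-out is percent inhibition of kinase activity.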

Assay [2] has as its target RAC-gamma serine/threonine-protein kinase (Homo sapiens) (UniProt Q9Y243). The experiment in a line: Inhibition of AKT3 at 1 uM in presence of 10 uM ATP by Select Screen kinase assay relative to untreated control. A digest of the protocol:
as §1

Assay [3] has as its system Proto-oncogene tyrosine-protein kinase receptor Ret (Homo sapiens), P07949 [Y791F]. The experiment in a line: Inhibition of RET Y791F mutant at 1 uM in presence of 10 uM ATP by Select Screen kinase assay relative to untreated control. A digest of the protocol: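 Profiling panel of 220 purified kinases (SelectScreen), each compound tested at 1 μM. Read-out is percent inhibition of kinase activity.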

For assay [4], the target named is Serine/threonine-protein kinase Nek2 (Homo sapiens) (UniProt P51955). The experiment in a line: Inhibition of NEK2 at 1 uM in presence of 10 uM ATP by Select Screen kinase assay relative to untreated control.
Sequence of Serine/threonine-protein kinase Nek2 (Homo sapiens) (P51955 whole entry): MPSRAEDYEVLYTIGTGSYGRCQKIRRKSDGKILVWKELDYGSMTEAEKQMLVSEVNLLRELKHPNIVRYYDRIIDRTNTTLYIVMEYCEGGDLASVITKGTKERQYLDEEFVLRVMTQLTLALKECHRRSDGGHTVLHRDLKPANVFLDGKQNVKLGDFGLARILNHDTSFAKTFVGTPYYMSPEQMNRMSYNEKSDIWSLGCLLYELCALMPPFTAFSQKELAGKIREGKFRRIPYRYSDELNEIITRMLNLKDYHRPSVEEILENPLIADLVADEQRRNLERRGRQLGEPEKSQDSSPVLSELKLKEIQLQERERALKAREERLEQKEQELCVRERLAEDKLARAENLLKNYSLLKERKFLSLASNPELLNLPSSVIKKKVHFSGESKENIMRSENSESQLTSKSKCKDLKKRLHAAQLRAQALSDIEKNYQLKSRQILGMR
In assay [5] the target is Receptor-type tyrosine-protein kinase FLT3 (Homo sapiens) (UniProt P36888). The experiment in a line: Inhibition of FLT3 at 1 uM in presence of 10 uM ATP by Select Screen kinase assay relative to untreated control. A digest of the protocol:
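Single-concentration profiling at 1 μM against a panel of 220 purified kinases, run as an outsourced SelectScreen kinase profiling service. Activity is expressed as percent inhibition.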

The target in assay [6] is Testis-specific serine/threonine-protein kinase 2 (Homo sapiens) (UniProt Q96PF2). The experiment in a line: Inhibition of STK22B at 1 uM in presence of 10 uM ATP by Select Screen kinase assay relative to untreated control. A digest of the protocol: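 Commercial SelectScreen profiling panel of 220 purified kinases. Each kinase was tested at a single inhibitor concentration of 1 μM, and activity was expressed as percent inhibition.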
Sequence of Testis-specific serine/threonine-protein kinase 2 (Homo sapiens) (Q96PF2 whole entry): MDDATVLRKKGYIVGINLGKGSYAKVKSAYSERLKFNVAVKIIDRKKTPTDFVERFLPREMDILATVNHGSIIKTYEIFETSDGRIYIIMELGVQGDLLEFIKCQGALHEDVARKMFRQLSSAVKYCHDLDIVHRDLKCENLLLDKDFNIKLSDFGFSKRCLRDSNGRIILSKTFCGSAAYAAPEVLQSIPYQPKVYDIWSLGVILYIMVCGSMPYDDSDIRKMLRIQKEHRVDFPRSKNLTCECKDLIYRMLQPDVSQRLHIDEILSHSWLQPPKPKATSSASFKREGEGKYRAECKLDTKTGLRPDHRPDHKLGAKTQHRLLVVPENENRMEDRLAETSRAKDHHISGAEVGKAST

Assay [7] deals with RAC-alpha serine/threonine-protein kinase (Homo sapiens, UniProt P31749). The experiment in a line: Inhibition of AKT1.
Sequence of RAC-alpha serine/threonine-protein kinase (P31749 whole entry): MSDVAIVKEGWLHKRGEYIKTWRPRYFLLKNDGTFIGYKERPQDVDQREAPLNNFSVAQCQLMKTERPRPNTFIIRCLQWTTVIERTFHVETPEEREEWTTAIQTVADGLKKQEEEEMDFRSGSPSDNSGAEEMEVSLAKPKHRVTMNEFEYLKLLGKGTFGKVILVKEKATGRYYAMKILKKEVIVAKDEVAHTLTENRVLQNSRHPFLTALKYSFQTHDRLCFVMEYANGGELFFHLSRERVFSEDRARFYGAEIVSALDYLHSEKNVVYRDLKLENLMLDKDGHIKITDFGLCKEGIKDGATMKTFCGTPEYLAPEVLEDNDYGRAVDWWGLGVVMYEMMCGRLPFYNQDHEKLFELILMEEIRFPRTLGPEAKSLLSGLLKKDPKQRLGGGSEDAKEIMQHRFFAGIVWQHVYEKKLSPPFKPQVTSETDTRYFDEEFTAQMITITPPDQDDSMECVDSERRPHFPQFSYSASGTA
The test system of assay [8] is RAC-alpha serine/threonine-protein kinase (Homo sapiens), P31749 [M227G,D292A]. The experiment in a line: Induction of nonmyristoylated AKT1 M227G and kinase dead D292A mutant Thr308 hyperphosphorylation expressed in HEK293T cells at 2.5 uM after 30 mins by immunoblotting. In kind it is cell-based. The note with it: HEK-293T.
Sequence of RAC-alpha serine/threonine-protein kinase (Homo sapiens), P31749 [M227G,D292A] (P31749 whole entry M227G/D292A): as the sequence (P31749 whole entry) above, with M227G, D292A counted along it
The subject of assay [9] is RAC-alpha serine/threonine-protein kinase (Homo sapiens), P31749 [M227G]. The experiment in a line: Induction of AKT1 M227G Thr308 hyperphosphorylation expressed in HEK293 cells at 2.5 uM after 30 mins pretreated with allosteric AKT inhibitor Akti-1,2 10 mins before compound addition by immunoblotting.
For assay [10] the test system is unchanged. The experiment in a line: Induction of myristoylated AKT1 M227G mutant Thr308 hyperphosphorylation expressed in HEK293T cells at 2.5 uM after 30 mins pretreated with mTOR kinase inhibitor PP242 for 10 mins before compound addition by immunoblotting. Type of assay: cell-based. Conditions: HEK-293T.
Assay [11] shares this test system. The experiment in a line: Induction of myristoylated AKT1 M227G mutant Thr308 hyperphosphorylation expressed in HEK293T cells at 2.5 uM after 30 mins pretreated with PDK1 inhibitor BX-795 for 10 mins before compound addition by immunoblotting. Type of assay: cell-based. Conditions: HEK-293T.
The test system is the same in assay [12]. The experiment in a line: Induction of myristoylated AKT1 M227G Thr308 hyperphosphorylation expressed in HEK293 cells coexpressing flag-tagged wild type AKT1 after 30 mins by immunoblotting. In kind it is cell-based.
The test system of assay [13] is RAC-alpha serine/threonine-protein kinase (Homo sapiens), P31749 [M227G,D292A]. The experiment in a line: Induction of myristoylated AKT1 M227G and kinase dead D292A mutant Thr308 hyperphosphorylation expressed in PC3 cells at 2.5 uM after 30 mins by immunoblotting. In kind it is cell-based. The note with it: PC-3.
Assay [14] deals with MiaPaCa2. The experiment in a line: Induction of myristoylated AKT2 M225G mutant Ser473 hyperphosphorylation expressed in MiaPaCa2 cells at 2.5 uM after 30 mins by immunoblotting. Type of assay: cell-based.
For another assay, the system named is MCF7. The experiment in a line: Induction of myristoylated AKT2 M225G and kinase dead D289A mutant Thr308 hyperphosphorylation expressed in MCF7 cells at 2.5 uM after 30 mins by immunoblotting. In kind it is cell-based.
The subject of assay [15] is HEK-293T. The experiment in a line: Induction of myristoylated AKT3 M229G mutant Thr308 hyperphosphorylation expressed in HEK293T cells at 2.5 uM after 30 mins pretreated with mTOR kinase inhibitor PP242 for 10 mins before compound addition by immunoblotting. In kind it is cell-based.
Assay [16] deals with MiaPaCa2. The experiment in a line: Induction of myristoylated AKT2 M225G mutant Thr308 hyperphosphorylation expressed in MiaPaCa2 cells at 2.5 uM after 30 mins by immunoblotting. In kind it is cell-based.
Assay [17] deals with RAC-alpha serine/threonine-protein kinase (Homo sapiens), P31749 [M227G]. The experiment in a line: Induction of myristoylated AKT1 M227G mutant Ser473 hyperphosphorylation expressed in HEK293T cells at 2.5 uM after 30 mins by immunoblotting. Type of assay: cell-based. Conditions: HEK-293T.
Sequence of RAC-alpha serine/threonine-protein kinase (Homo sapiens), P31749 [M227G] (P31749 whole entry M227G): as the sequence (P31749 whole entry) above, with M227G counted along it
Assay [18] concerns RAC-alpha serine/threonine-protein kinase (Homo sapiens), P31749 [M227G,R25C]. The experiment in a line: Induction of myristoylated AKT1 M227G and R25C mutant Thr308 hyperphosphorylation expressed in HEK293T cells at 2.5 uM after 30 mins by immunoblotting. In kind it is cell-based. The note with it: HEK-293T.
Sequence of RAC-alpha serine/threonine-protein kinase (Homo sapiens), P31749 [M227G,R25C] (P31749 whole entry R25C/M227G): as the sequence (P31749 whole entry) above, with R25C, M227G counted along it
Assay [19] relates to HEK-293T. The experiment in a line: Induction myristoylated AKT2 M225G mutant Ser473 hyperphosphorylation expressed in HEK293T cells at 2.5 uM after 30 mins by immunoblotting. In kind it is cell-based.
Assay [20] deals with RAC-alpha serine/threonine-protein kinase (Homo sapiens), P31749 [M227G]. The experiment in a line: Induction of mCherry tagged AKT1 M227G Thr308 hyperphosphorylation expressed in HEK293 cells at 2.5 uM after 30 mins by immunoblotting. In kind it is cell-based.
In assay [21] the test system is MiaPaCa2. The experiment in a line: Induction of myristoylated AKT2 M225G and kinase dead D289A mutant Thr308 hyperphosphorylation expressed in MiaPaCa2 cells at 2.5 uM after 30 mins by immunoblotting. Type of assay: cell-based.
In assay [22] the test system is HEK-293T. The experiment in a line: Induction of myristoylated AKT3 M229G mutant Thr308 hyperphosphorylation expressed in HEK293T cells at 2.5 uM after 30 mins pretreated with pan-PI3K inhibitor PIK90 for 10 mins before compound addition by immunoblotting. Type of assay: cell-based.
The subject of assay [23] is RAC-alpha serine/threonine-protein kinase (Homo sapiens), P31749 [M227G]. The experiment in a line: Induction of myristoylated AKT1 M227G mutant Ser473 hyperphosphorylation expressed in HEK293T cells at 2.5 uM after 30 mins pretreated with mTOR kinase inhibitor PP242 for 10 mins before compound addition by immunoblotting. In kind it is cell-based. Conditions: HEK-293T.

The subject of assay [24] is HEK-293T. The experiment in a line: Induction of myristoylated AKT3 M229G mutant Ser473 hyperphosphorylation expressed in HEK293T cells at 2.5 uM after 30 mins pretreated with pan-PI3K inhibitor PIK90 for 10 mins before compound addition by immunoblotting. Type of assay: cell-based.
Assay [25] concerns RAC-alpha serine/threonine-protein kinase (Homo sapiens), P31749 [M227G,D292A]. The experiment in a line: Induction of myristoylated AKT1 M227G and kinase dead D292A mutant Ser473 hyperphosphorylation expressed in MCF7 cells at 2.5 uM after 30 mins by immunoblotting. Type of assay: cell-based.
The test system of assay [26] is RAC-alpha serine/threonine-protein kinase (Homo sapiens), P31749 [M227G]. The experiment in a line: Induction of myristoylated AKT1 M227G mutant Thr308 hyperphosphorylation expressed in HEK293 cells after 30 mins by immunoblotting. The note with it: HEK-293.
In assay [27] the test system is HEK-293T. The experiment in a line: Induction myristoylated AKT2 M225G mutant Thr308 hyperphosphorylation expressed in HEK293T cells at 2.5 uM after 30 mins by immunoblotting. Type of assay: cell-based.

Sequence of Proto-oncogene tyrosine-protein kinase receptor Ret (Homo sapiens), P07949 [Y791F] (P07949 whole entry Y791F): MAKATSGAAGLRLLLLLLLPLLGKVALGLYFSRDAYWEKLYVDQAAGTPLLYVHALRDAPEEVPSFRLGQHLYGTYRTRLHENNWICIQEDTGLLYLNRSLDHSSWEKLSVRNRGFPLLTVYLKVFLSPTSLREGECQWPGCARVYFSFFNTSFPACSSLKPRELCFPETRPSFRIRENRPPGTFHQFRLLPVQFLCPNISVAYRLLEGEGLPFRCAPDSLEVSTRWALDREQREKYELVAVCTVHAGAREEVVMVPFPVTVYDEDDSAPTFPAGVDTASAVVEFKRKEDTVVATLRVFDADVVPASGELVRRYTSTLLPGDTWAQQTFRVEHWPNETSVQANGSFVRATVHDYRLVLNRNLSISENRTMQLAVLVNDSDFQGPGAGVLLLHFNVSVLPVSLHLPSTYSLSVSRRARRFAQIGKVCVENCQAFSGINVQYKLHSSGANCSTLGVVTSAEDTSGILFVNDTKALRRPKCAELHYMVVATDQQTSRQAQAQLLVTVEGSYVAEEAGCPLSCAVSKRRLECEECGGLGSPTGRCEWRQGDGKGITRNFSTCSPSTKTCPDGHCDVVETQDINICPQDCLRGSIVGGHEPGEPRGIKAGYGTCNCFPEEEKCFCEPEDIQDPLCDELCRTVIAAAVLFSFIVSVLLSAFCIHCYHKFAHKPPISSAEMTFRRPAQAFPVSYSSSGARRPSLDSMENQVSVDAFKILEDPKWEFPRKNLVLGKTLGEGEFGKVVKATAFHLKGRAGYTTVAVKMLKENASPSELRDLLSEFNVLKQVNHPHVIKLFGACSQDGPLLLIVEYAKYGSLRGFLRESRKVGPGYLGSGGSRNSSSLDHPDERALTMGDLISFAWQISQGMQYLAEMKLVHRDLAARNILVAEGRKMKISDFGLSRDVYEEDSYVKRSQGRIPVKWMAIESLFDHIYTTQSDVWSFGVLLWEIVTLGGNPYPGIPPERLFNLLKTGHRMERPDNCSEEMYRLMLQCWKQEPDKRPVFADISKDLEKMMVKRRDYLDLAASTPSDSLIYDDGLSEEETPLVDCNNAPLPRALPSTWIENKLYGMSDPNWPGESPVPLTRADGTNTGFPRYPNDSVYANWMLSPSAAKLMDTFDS
Sequence of RAC-gamma serine/threonine-protein kinase (Homo sapiens) (Q9Y243 whole entry): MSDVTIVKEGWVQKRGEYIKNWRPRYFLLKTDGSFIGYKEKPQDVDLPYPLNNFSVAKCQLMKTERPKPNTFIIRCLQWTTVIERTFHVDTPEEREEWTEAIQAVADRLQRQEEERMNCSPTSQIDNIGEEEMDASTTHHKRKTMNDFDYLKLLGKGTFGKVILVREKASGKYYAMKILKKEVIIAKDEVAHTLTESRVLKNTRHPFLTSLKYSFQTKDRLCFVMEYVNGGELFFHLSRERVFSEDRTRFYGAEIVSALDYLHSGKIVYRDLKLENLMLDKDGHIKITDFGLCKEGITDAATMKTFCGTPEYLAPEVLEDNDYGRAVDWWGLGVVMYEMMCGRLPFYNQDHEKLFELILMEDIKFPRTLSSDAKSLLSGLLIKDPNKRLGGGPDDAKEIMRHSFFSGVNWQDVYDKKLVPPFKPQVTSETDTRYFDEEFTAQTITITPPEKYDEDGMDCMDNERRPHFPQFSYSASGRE
Sequence of Receptor-type tyrosine-protein kinase FLT3 (Homo sapiens) (P36888 whole entry): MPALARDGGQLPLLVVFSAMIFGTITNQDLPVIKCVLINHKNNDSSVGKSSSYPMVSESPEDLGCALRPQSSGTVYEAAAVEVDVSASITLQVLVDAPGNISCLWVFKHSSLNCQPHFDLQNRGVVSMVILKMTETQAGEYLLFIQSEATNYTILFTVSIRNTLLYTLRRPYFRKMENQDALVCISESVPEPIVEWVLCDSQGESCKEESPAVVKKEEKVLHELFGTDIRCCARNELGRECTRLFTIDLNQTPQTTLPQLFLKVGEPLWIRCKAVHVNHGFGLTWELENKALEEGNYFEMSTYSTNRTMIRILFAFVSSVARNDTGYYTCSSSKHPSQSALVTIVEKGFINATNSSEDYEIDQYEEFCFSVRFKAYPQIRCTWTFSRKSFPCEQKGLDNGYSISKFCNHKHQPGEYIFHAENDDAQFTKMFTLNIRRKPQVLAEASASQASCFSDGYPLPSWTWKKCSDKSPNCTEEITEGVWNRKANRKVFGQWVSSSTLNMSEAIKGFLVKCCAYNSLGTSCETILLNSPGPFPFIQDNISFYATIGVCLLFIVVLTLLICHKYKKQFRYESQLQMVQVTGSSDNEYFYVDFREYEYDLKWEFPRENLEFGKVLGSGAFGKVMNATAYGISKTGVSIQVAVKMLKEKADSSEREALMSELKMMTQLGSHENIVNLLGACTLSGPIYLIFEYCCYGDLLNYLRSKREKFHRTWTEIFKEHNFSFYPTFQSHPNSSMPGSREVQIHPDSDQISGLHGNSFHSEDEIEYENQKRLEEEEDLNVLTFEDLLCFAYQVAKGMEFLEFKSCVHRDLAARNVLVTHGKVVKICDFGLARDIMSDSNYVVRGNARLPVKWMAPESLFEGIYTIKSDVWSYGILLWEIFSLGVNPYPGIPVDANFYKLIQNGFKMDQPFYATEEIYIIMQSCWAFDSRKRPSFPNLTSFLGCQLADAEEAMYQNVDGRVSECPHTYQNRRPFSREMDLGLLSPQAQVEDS

Regarding `O=C(NCCCNc1nc(Nc2cccc(NC(=O)N3CCCC3)c2)ncc1I)c1cccs1`, the inhibition in assay [1] came to 84%; in assay [2] it was 3%; in assay [3] it was 91%; in [4], 33%; in assay [5] it was 95%; in assay [6] it was 2%.
On to `COc1ccccc1N1CCN(c2ncnc3[nH]nc(Br)c23)CC1`, for which the inhibition in [1] turned out to be 2%; in assay [2] it was 17%; in assay [3], 48%; in [4], 21%; in assay [5], 60%; in assay [6], 3%. In assay [7], inhibition was half-maximal at 22 µM (IC50).
For `CCCc1cc(-c2cncc(OC[C@@H](N)Cc3c[nH]c4ccccc34)c2)cc2c(C)n[nH]c12`, the result (in assay [8]; in assay [10]; in assay [12]; in assay [13]; in the assay with MiaPaCa2 [14]; in the assay on MCF7) was Active. Also, the result (with HEK-293T [15]; in the assay with MiaPaCa2 [16]; in [17]; with HEK-293T [19]; in [20]; in the assay on MiaPaCa2 [21]) was Active. Also, the outcome (in assay [25]; in the assay on HEK-293T [27]) was Active. Also, the result (in assay [9]; in [11]; in [18]; in the assay with HEK-293T [22]; in [23]; in the assay on HEK-293T [24]) was inactive. Also, the Activity entry in [26] is “Dose-dependent effect”.
